Screening results as filed in PubChem BioAssay.
Only some compounds are listed: those with a hit (about 5.1% of all), similar ones and a draw of the others.
APP 5'UTR act – APP 5'UTR luciferase reporter activation | SH-SY5Y APP 5'UTR luciferase reporter, luminescence; zero percent = DMSO vehicle wells | actives 1% (n = 190,000) | activation, % at 2 µM;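 active means activation above a set limit, based on mean plus 3 SD of controls, cut at about 140% in these data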
STAT1 inh-1 – reduces IFN-gamma driven STAT1 reporter signal | NIH 3T3 STAT1-luciferase reporter, luminescence | inhibition, % at 5.5 µM | actives 0.35% (n = 200,000);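 active means inhibition above a set limit, the mean inhibition across all tested compounds plus 3 SD, cut at about 34% in these data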;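 further: 0% = IFN-gamma with DMSO and 100% = IFN-gamma with 300 µM nifuroxazide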
STAT3 act-1 – activators of IL-6 induced STAT3 signaling. actives 0.91% (n = 190,000). activation (% of control), % at 5.6 µM. AID 871. U3A cells, IL-6 STAT3-luciferase reporter, luminescence; 100% = signal with IL-6 EC80 alone;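 active means activation above the screen-wide mean of compound activation plus 3 SD, cut at about 130% in these data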;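 further: 0% = background luminescence of wells with medium and substrate only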
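Material: STAT3-luciferase reporter U3A cells. Controls: IL-6-treated wells, 100% activation. Read-out: % activation versus median of IL-6-stimulated wells. Probe or stimulus: IL-6 stimulus at 33 ng/mL final. Timing: compound 1 h, then IL-6 6 h at 37 °C. Signal: reporter luminescence signal.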
STAT1 act-1 – STAT1 signaling activation | NIH 3T3 STAT1-luciferase reporter, IFN-gamma, luminescence; 100% = IFN-gamma alone, no compound | activation (% of control), % at 5.5 µM | actives 2.6% (n = 200,000);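 active means activation above the screen-wide mean activation plus 3 SD, cut at about 130% in these data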;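 further: raw ratio to IFN-gamma control signal so 100% means no change and 0% no light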
NF-kB expr up – compounds increasing NF-kB expression in human neuronal cells. NF-kB reporter expression; hits give high values. AID 1239. actives 1.6% (n = 190,000). fold change at 12.5 µM; in the data active means fold change above about 3.3
STAT3 inh-1 – reduces IL-6 driven STAT3 reporter signal. U3A cells, IL-6 STAT3-luciferase reporter, luminescence; host cell line lacks STAT1. AID 862. inhibition, % at 5.5 µM. actives 0.89% (n = 190,000);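 active means inhibition above the mean inhibition across all screened compounds plus 3 SD, cut at about 44% in these data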;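 further: 0% = DMSO only wells and 100% = 100 µM nifuroxazide control wells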
STAT3 inh-2 – confirmation of STAT3 signaling inhibitors; shares compounds with STAT3 inh-1; U3A cells, IL-6 STAT3 luciferase reporter, luminescence; cell line lacks STAT1; inhibition, % at 5.7 µM; actives 45% (n = 1,200);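 active means inhibition above the hit cutoff computed for the primary STAT3 screen, cut at about 44% in these data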;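 further: 0% = IL-6 plus DMSO and 100% = IL-6 plus nifuroxazide control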
NFkB inh 2 – inhibits NF-kappaB, counter-screen to STAT3 inhibitors | HEK293T NF-kB luciferase reporter, TNF-alpha induced | shares compounds with STAT3 inh-1 | inhibition, % at 5.7 µM | actives 36% (n = 1,200) | AID 1308;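 active means inhibition above the mean of solvent-only control wells plus 3 SD, cutoff set per campaign, cut at about 13% in these data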;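 further: 0% = TNF-alpha with DMSO and 100% = TNF-alpha with MG high control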
STAT1 inh STAT3c – inhibits STAT1, counter-screen to STAT3 inhibitors; shares compounds with STAT3 inh-1; actives 27% (n = 1,200); AID 1317; NIH 3T3 STAT1-luciferase reporter, IFN-gamma induced, luminescence; inhibition, % at 5.7 µM;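 active means inhibition above the mean plus 3 SD of solvent-only control wells, limit set per screening run, cut at about 16% in these data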;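 further: 0% = DMSO with IFN-gamma and 100% = nifuroxazide control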
STAT3 act-2 – STAT3 activation, confirmation assay; shares compounds with STAT3 act-1; U3A STAT3-luciferase reporter, IL-6 potentiation, luminescence; U3A cells lack STAT1; 100 means same as IL-6 alone; potentiation (% of control), % at 5.7 µM; actives 64% (n = 1,200); AID 1267;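 active means percent activation of the STAT3 luciferase reporter above a set limit taken from the earlier primary screen, cut at about 130% in these data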;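 further: 0% = background signal of medium plus substrate and 100% = median of IL-6 with DMSO wells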
NFkB act 2 – counter-screen for STAT3 activators: NF-kappaB activation. shares compounds with STAT3 act-1. activation (% of control), % at 5.7 µM. actives 11% (n = 1,200). AID 1309. human cells, NF-kappaB reporter activation; in the data active means activation above about 120%;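 further: reporter induced by TNF-alpha stimulation; 100% = median of stimulated DMSO wells and 0% = no signal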
STAT1 act-2 – counter-screen for STAT3 activators: STAT1 activation | shares compounds with STAT3 act-1 | NIH 3T3 STAT1-luciferase reporter, IFN-gamma, luminescence | activation (% of control), % at 5.7 µM | actives 13% (n = 1,200);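 active means activation above the solvent-only control well mean plus 3 SD, set per screening run, cut at about 120% in these data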;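 further: 100% = IFN-gamma with DMSO median signal so 100% means no change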
STAT1 inh-2 – STAT1 inhibition, confirmation assay; shares compounds with STAT1 inh-1; NIH 3T3 STAT1-luciferase reporter, IFN-gamma, luminescence; inhibition, % at 5.5 µM; actives 55% (n = 200);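 active means triplicate mean inhibition exceeding the hit cutoff computed for the primary STAT1 screen, cut at about 35% in these data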;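 further: 0% = DMSO with IFN-gamma and 100% = 300 µM nifuroxazide with IFN-gamma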
NFkB inh STAT1ct – NF-kappaB inhibition in STAT1 inhibitor counter-screen. shares compounds with STAT1 inh-1. actives 30% (n = 200). inhibition, % at 5.7 µM. HEK293T NF-kB luciferase reporter, TNF-alpha induced, luminescence;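 active means inhibition above the mean of solvent-only control wells plus 3 SD of those wells, cut at about 15% in these data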;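 further: 0% = DMSO with TNF-alpha and 100% = MG-132 control with TNF-alpha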
STAT3 inh 2 – STAT3 inhibition in STAT1 inhibitor counter-screen | shares compounds with STAT1 inh-1 | U3A cells, IL-6 STAT3 luciferase reporter, luminescence; cells lacking STAT1 | inhibition, % at 5.7 µM | actives 20% (n = 200);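 active means inhibition above the mean of solvent-only control wells plus 3 SD, set per campaign, cut at about 25% in these data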;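 further: 0% = IL-6 plus DMSO and 100% = IL-6 plus nifuroxazide control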
STAT1 activ conf – STAT1 activation, confirmation assay; shares compounds with STAT1 act-1; AID 1262; NIH 3T3 STAT1-luciferase reporter, IFN-gamma potentiation, luminescence; 100% = IFN-gamma EC80 alone, no compound; activation (% of control), % at 5.7 µM; actives 97% (n = 1,200);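 active means activation above a set limit carried over from the earlier primary STAT1 screen, cut at about 140% in these data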;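 further: simple ratio to median IFN-gamma plus DMSO wells so 0% means no light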
NFkB act – counter-screen for STAT1 activators: NF-kappaB activation; HEK293T NF-kB luciferase reporter, TNF-alpha stimulated, luminescence; 100% = TNF-alpha with vehicle only; actives 43% (n = 1,200); shares compounds with STAT1 act-1; activation (% of control), % at 5.7 µM; AID 1306;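 active means activation above the mean of solvent-only control wells plus 3 SD, set per campaign, cut at about 130% in these data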;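 further: TNF-alpha given at a submaximal dose yielding about 80% of full reporter signal; values are well signal over median control so 100% means no change and 0% no light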
STAT3 act STAT1c – human STAT3 activation in STAT1 activator counter-screen; U3A cells STAT3-luciferase reporter, IL-6, luminescence; cells lack STAT1; 100 = IL-6 alone, no compound effect; shares compounds with STAT1 act-1; AID 1316; activation (% of control), % at 5.7 µM; actives 46% (n = 1,200);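 active means activation above the solvent-only control well mean plus 3 SD, set per plate batch, cut at about 110% in these data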;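 further: 0% = no luminescence and 100% = median IL-6 plus DMSO wells; higher means more STAT3 reporter activation so hits are non-selective activators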
* = called active by the depositor; · = not tested or not shown.

SMILES | APP 5'UTR act | STAT1 inh-1 | STAT3 act-1 | STAT1 act-1 | NF-kB expr up | STAT3 inh-1 | STAT3 act-2 | NFkB act 2 | STAT1 act-2 | others
CC(=Nc1c(C)n(C)n(-c2ccccc2)c1=O)c1c(O)n(Cc2ccccc2)c(=O)[nH]c1=O | 18 | -4 | 156* | 104 | 0.99 | -57 | 128 | 107 | 105
c1ccc2c(CN3CCCCCC3)c[nH]c2c1 | 20 | -2 | 100 | 100 | 1.5 | 3 | · | · | ·
COc1ccc(/C=C2/C(=O)NC(=O)N(c3ccc(C)c(C)c3)C2=O)cc1CN1C(=O)c2ccccc2C1=O | 11 | 8 | 87 | 93 | 1.1 | 18 | · | · | ·
CC1=NN(c2ccccc2)C(=O)C1/C=C1\C(=O)NC(=O)N(c2ccc(C)c(C)c2)C1=O (configuration not stated) | -14 | 2 | 162* | 98 | 0.91 | -74 | 130 | 99 | 99
COc1ccc2c(c1)CC1(CN2C)C(=O)NC(=O)N(c2ccc(C)cc2)C1=O (configuration not stated) | -2 | 3 | 117 | 98 | 1 | -13 | · | · | ·
CCN(CC)P(=O)(c1nccn1C)N(CC)CC | -10 | 0 | 95 | 98 | 1.6 | 8 | · | · | ·
Nc1ccccc1C(=O)OCC(=O)N1CCc2ccccc21 | 13 | -57 | 97 | 154* | 2.2 | 4 | · | · | · | STAT1 activ conf=168*;NFkB act=116;STAT3 act STAT1c=97
COCCNP(=O)(c1ccccc1)c1nc2ccccc2s1 (configuration not stated) | 8 | 0 | 112 | 100 | 0.73 | -8 | · | · | ·
CC1CCC[C@H](O)CCCCCc2cc(O)cc(O)c2C(=O)O1 (some centres not stated) | -4 | 4 | 89 | 96 | 1 | 15 | · | · | ·
CN1C2CCC1/C(=C/c1ccccn1)C(=O)/C2=C\c1ccccn1 | -95 | -118 | 57 | 209* | 0.47 | 53* | · | · | · | STAT3 inh-2=32;NFkB inh 2=-71;STAT1 inh STAT3c=-262;STAT1 activ conf=477*;NFkB act=252*;STAT3 act STAT1c=57
COc1ccc(-n2c(/C=C3\C(=O)Nc4ccccc43)nc3ccccc3c2=O)cc1 | -11 | -2 | 87 | 101 | 0.93 | 18 | · | · | ·
COc1ccc(C2CN(C)CC2C(=O)c2ccc(C)cc2)cc1Cl (configuration not stated) | -10 | 9 | 86 | 91 | 1.1 | 21 | · | · | ·
CCCCn1c(=O)c(C(=O)Nc2ccsc2C(=O)OC)c(O)c2ccccc21 | 13 | 6 | 145* | 95 | 1 | -54 | 165* | 112 | 112
C[C@H]1C[C@@H](C)C(=O)[C@@H]([C@H](O)CC2CC(=O)NC(=O)C2)C1 | -45 | 84* | · | 23 | 3 | · | · | · | · | STAT1 inh-2=41*;NFkB inh STAT1ct=76*;STAT3 inh 2=91*
O=c1c2ccccc2nc(/C=C/c2ccc([N+](=O)[O-])o2)n1-c1ccc(O)cc1 | -80 | -246 | 81 | 326* | 1.6 | 25 | · | · | · | STAT1 activ conf=175*;NFkB act=154*;STAT3 act STAT1c=101
c1ccc2c(CNC3CCCCCC3)c[nH]c2c1 | -20 | 7 | 152* | 94 | 1 | -67 | 139* | 103 | 93
Cc1ccc(-c2nc(N(C)C3CCN(C)CC3)c3ccccc3n2)cc1 | 1 | 1 | 172* | 99 | 0.97 | -76 | 155* | 99 | 97
Fc1ccc(Cn2nnnc2C(c2ccc(F)cc2)N2CC=C(c3ccc(F)cc3)CC2)cc1 (configuration not stated) | 3 | 1 | 95 | 99 | 1.1 | 7 | · | · | ·
COc1c2c(cc3c1OCO3)CC[N+](C)=C2 | 6 | -3 | · | 102 | 1.1 | · | · | · | ·
CN(C)c1cc(N)c2c(n1)CCC2 (tested in a mixture with another compound) | 0 | 5 | 102 | 95 | 1.1 | -3 | · | · | ·
c1ccc2[nH]c(CCNC3CCCCC3)nc2c1 | 2 | 0 | 137* | 100 | 1.3 | -38 | 116 | 106 | 102
CC1=NN(c2ccccc2)C(=O)/C1=C/c1c(O)[nH]c(=O)[nH]c1=O | 13 | -4 | 143* | 104 | 1.7 | -47 | 135* | 105 | 104
